# Screening results: PubChem, The Scripps Research Institute Molecular Screening Center
# Shown are actives, neighbours in structure and some others; about 4.2% of the full set was active somewhere.
# CHO parental Ca: signal in parental CHO cells, OX1R antagonist counter-screen; AID 463079; parental CHO-K1, ATP-induced calcium, Fluo-8 fluorescence; hit rate 0.63% among 330,000; inhibition, % at 5.6 µM;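 active means inhibition above that plate's mean sample inhibition plus 3 SD, cut at about 26% in these data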
#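 Material: Parental CHO cells | Reagent: ATP | Compound dosing: Single nominal dose of 5.6 µM per compound | Detection: Intracellular calcium via Fluo-8 no-wash fluorescent dye | Read-out: % inhibition of ATP-induced calcium mobilization | Benchmarks: Low control ATP plus DMSO, high control DMSO only | Replicates: Singlicate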
# OX1R antag-1: blocks the human orexin 1 receptor; O43613; OX1R-expressing cells, FRET antagonist read-out; inhibition, % at 6.6 µM; hit rate 1.8% among 330,000; AID 485270; in the data active means inhibition mostly above about 38%, no sharp cut-off; inactive means mostly below about 40%
# Target sequence (O43613 whole entry, looked up): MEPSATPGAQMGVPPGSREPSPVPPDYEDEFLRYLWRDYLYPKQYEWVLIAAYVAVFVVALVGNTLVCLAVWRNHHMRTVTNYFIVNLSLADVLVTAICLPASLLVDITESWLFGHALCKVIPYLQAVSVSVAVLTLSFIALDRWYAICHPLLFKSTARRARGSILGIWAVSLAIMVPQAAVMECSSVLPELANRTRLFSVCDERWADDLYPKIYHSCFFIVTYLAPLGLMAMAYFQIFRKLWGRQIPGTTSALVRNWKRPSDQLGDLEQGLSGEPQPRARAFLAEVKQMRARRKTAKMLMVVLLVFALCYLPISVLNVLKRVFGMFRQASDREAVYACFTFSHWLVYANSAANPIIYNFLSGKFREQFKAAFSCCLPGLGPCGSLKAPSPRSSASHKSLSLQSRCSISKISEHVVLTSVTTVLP
# TAAR1 ag: agonists of human TAAR1; AID 624467; hit rate 0.99% among 360,000; activation, % at 3 µM; CHO RD-HGA16 TAAR1, Fluo-8 calcium fluorescence; vehicle wells 0%, saturating PEA agonist 100%;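 active means activation above the mean activation of all test compounds in the run plus 3 SD, cut at about 38% in these data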
# Target sequence (Q96RJ0 whole entry, looked up): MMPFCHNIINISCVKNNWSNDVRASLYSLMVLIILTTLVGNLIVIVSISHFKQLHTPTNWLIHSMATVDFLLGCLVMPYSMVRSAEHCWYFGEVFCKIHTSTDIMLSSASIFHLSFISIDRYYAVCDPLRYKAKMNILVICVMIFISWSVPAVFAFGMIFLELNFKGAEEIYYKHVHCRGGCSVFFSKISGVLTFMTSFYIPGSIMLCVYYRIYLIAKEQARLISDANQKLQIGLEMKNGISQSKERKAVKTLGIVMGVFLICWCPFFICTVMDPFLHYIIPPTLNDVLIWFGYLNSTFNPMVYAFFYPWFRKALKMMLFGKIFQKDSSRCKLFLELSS
#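 System: CHO RD-HGA16 cells carrying human TAAR1 plus Gα16; Incubation: 17-24 h seeding, 75 min 37 °C dye, 30 min RT; Measured by: Fluo-8 fluorescence, 5 s baseline then 140 s kinetic read; Control set: DMSO and PEA EC100; Replication: single well for each compound.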
# OX1R antag-2: human HCRTR1 antagonism. O43613. CHO/OX1R cells, Fluo-8 calcium fluorescence, orexin A. inhibition, % at 5 µM. hit rate 0.43% among 330,000. AID 434989;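 active means inhibition above its plate's threshold, mean inhibition of all tested compounds on the plate plus 3 SD, cut at about 37% in these data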
# GalR3 antagonist: antagonists of human GalR3; O60755; AID 651719; hit rate 0.44% among 360,000; HEK293 GalR3-CNG cAMP membrane potential fluorescence; galR3 body fused to GalR1 C-terminus; inhibition, % at 3 µM;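 active means inhibition above the screen-wide average plus 3 SD, cut at about 13% in these data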;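 further: forskolin and galanin both at EC90 stimulate the cells; cAMP rise reported by CNG channel membrane potential dye signal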
# TAAR1 antagonist: antagonists of human TAAR1; CHO RD-HGA16 TAAR1, Fluo-8 calcium fluorescence, antagonist; inhibition, % at 3 µM; hit rate 1.5% among 360,000;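 active means inhibition above a per-plate cutoff, the mean inhibition of test compounds on that plate plus 3 SD, cut at about 49% in these data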
#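 test system = CHO RD-HGA16 cells bearing hTAAR1 | replication = singlicate | controls = DMSO-only wells and EC80 β-PEA-stimulated wells | reagent = EC80 β-phenethylamine stimulus | read-out basis = percent inhibition of PEA-evoked calcium signal, max/basal emission ratio | schedule = seeding 17-24 h prior, 75-min 37 °C, 30-min RT dye loading | signal = kinetic Fluo-8 calcium fluorescence measurement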
# nonsel antag count: counter-screen for TAAR1 antagonists: nonselective antagonists; shares compounds with TAAR1 antagonist; counterscreen cell line, calcium fluorescence, antagonist mode; inhibition, % at 3 µM; hit rate 77% among 2,400; AID 651780; in the data active means inhibition above about 22%;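 further: CHO-Ga16 host cells stimulated with ATP at an EC80 level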
# TAAR1 ant conf: confirmation of human TAAR1 antagonists | shares compounds with TAAR1 antagonist | TAAR1-expressing cells, fluorescence antagonist read-out | inhibition, % at 3 µM | hit rate 40% among 2,400 | AID 651785; in the data active means inhibition above about 49%;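 further: CHO-Ga16 host cells challenged with agonist PEA near its EC80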
# Ga16 nonsel ag: nonselective Ga16 agonist in TAAR1 antagonist counter-screen; shares compounds with TAAR1 antagonist; Ga16-expressing cells, calcium fluorescence, agonist counterscreen; activation, % at 3 µM; hit rate 18% among 2,400; AID 651953; in the data active means activation above about 12%
# TAAR1 ag count: activates human TAAR1 in antagonist counter-screen | shares compounds with TAAR1 antagonist | hTAAR1 cell line, fluorescence activation, agonist mode | hit rate 2% among 2,400 | activation, % at 3 µM; in the data active means activation above about 37%;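 further: CHO cells stably expressing TAAR1 with calcium dye readout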
# Hits are given with their value; i = inactive; nt = not tested or not shown.
SMILES,CHO parental Ca,OX1R antag-1,TAAR1 ag,OX1R antag-2,GalR3 antagonist,TAAR1 antagonist,nonsel antag count,TAAR1 ant conf,Ga16 nonsel ag,TAAR1 ag count
O=C1c2cccc3cc([N+](=O)[O-])cc(c23)C(=O)N1CCN1CCCC1,nt,nt,i,nt,i,i,nt,nt,nt,nt
O=C(NCc1ccccc1)c1cnsn1,i,i,nt,i,nt,nt,nt,nt,nt,nt
Cc1cccc(N2CCN(C(=O)C3CCN(c4ncnc5c4nc4n5CCCCC4)CC3)CC2)c1C,i,i,i,i,i,i,nt,nt,nt,nt
O=C(CSc1ncc(-c2ccc(F)cc2)[nH]1)N1CCCCC1,i,i,i,i,i,i,nt,nt,nt,nt
O=C(Nc1ccc(S(=O)(=O)N2CCCC2)cc1)c1ccc(F)cc1,nt,nt,i,nt,i,i,nt,nt,nt,nt
COc1cc(OC)cc(C(=O)Nc2cccc(NC(=O)c3cc(OC)cc(OC)c3)n2)c1,i,i,i,i,i,75,27,49,i,i
CN1CCN(CCCNC(=O)c2ccc(/C=C3\Sc4ccccc4N(Cc4ccccc4F)C3=O)cc2)CC1,nt,nt,i,nt,i,i,nt,nt,nt,nt
CC(C)(Cc1ccc(O)cc1)NC(=O)CC(=O)N/N=C/c1ccc(Cl)cc1,i,i,i,i,i,74,i,80,i,43
Cc1ccc(C)c(N2CCN(C(=O)c3ccc(CSc4nc5ccncc5[nH]4)cc3)CC2)c1,44,i,i,53,i,50,36,i,12,i
Cc1ccc(N/C(N)=N/c2nc(CSc3nnc(N)s3)cc(=O)[nH]2)cc1,i,i,i,i,i,i,nt,nt,nt,nt
COc1ccc(CCNc2oc(COc3ccccc3F)nc2C#N)cc1OC,i,i,i,i,i,59,37,49,12,i
CC1(C(=O)Nc2cnc3ccccc3c2)CCN1Cc1ccc2ccccc2c1 (stereo not drawn),nt,nt,i,nt,i,i,nt,nt,nt,nt
O=C(NCc1nc2ccccc2[nH]1)C1=C[C@@H](c2ccc(C(F)(F)F)cc2)C[C@@H](OCc2ccc(CO)cc2)O1,i,i,i,i,i,52,25,i,i,i
COc1ccc(CCNC(=O)CNS(=O)(=O)c2ccc(Br)s2)cc1OC,i,i,i,i,i,i,nt,nt,nt,nt
O=C(N=Nc1c(O)[nH]c2ccccc12)c1cc(-c2ccc(F)cc2)n[nH]1,i,i,i,i,i,65,i,i,i,i
CN1C(=O)c2ccccc2C(O)c2ccccc21 (stereo not drawn),i,i,i,i,i,i,nt,nt,nt,nt
O=C(c1ccc(N2CCN(C(=O)c3cccc(F)c3)CC2)cc1)c1cccc(F)c1,i,i,i,i,i,53,24,i,i,i
COc1ccc(-c2cc3ccccc3nc2N)cc1OC,i,i,i,i,i,i,nt,nt,nt,nt
CC(=O)c1ccc(NC(=O)C2Cc3ccccc3CN2C(=O)c2ccccc2)cc1 (stereo not drawn),i,i,i,i,i,i,nt,nt,nt,nt
Cc1c(C(=O)N2CCN(c3ccc([N+](=O)[O-])cc3)CC2)sc2ncn(CC(=O)N3CCOCC3)c(=O)c12,i,i,i,i,i,i,nt,nt,nt,nt
CCN(CC)S(=O)(=O)c1ccc2[nH]cc(C(=O)NCCN3CCCCCC3)c(=O)c2c1,i,i,i,i,i,i,nt,nt,nt,nt
Cc1cc(C)nc(NC(=NCCc2c[nH]c3ccccc23)NC(=O)c2ccco2)n1,i,i,i,i,i,68,28,53,i,i
Cc1cccc(OCC(=O)Nc2cccc(-c3nnc(-c4ccccc4)o3)c2)c1C,i,i,i,i,i,69,32,60,i,i
CN(C)c1cccc(C(=O)N/C=C/n2cnc3cc(C(F)(F)F)ccc32)c1,i,i,i,i,i,i,nt,nt,nt,nt
O=C(CSc1nnc(-c2ccncc2)n1CC1CCCO1)Nc1ccccc1Cl (stereo not drawn),i,i,i,i,i,i,nt,nt,nt,nt
SMILES,CHO parental Ca,OX1R antag-1,TAAR1 ag,OX1R antag-2,GalR3 antagonist,TAAR1 antagonist,nonsel antag count,TAAR1 ant conf,Ga16 nonsel ag,TAAR1 ag count
O=C(c1cccc(C(=O)N2CCN(c3ccccc3F)CC2)c1)N1CCN(c2ccccc2F)CC1,i,i,i,i,i,68,27,i,i,i
Cc1cccc(OCC(=O)NCC(=O)N/N=C/c2cccs2)c1,i,i,i,i,i,i,nt,nt,nt,nt
Cc1ccc(CNC(=O)CC2(CC3=NS(=O)(=O)c4ccccc4N3)CCCC2)cc1,i,i,i,i,i,66.5,31.9,51.4,i,i
COc1ccc2ccn(S(=O)(=O)c3ccccc3)c2c1,i,i,i,i,i,i,nt,nt,nt,nt
COc1cc(NC(=O)c2cc3ccccc3o2)ccc1NC(=O)c1ccco1,i,i,i,i,i,64,26,51,i,i
COCc1ccc(-c2c(-c3ccsc3)oc(=O)c3cc(OC)c(OC)cc23)cc1,i,i,i,i,i,57.6,i,i,i,i
C=CCn1c(C)cc(C2=NNC(=NCc3ccccc3)SC2)c1C,i,i,i,i,i,i,nt,nt,nt,nt
O=C(N/N=C1\CCCc2ccccc21)c1cccc([N+](=O)[O-])c1,i,i,i,i,i,i,nt,nt,nt,nt
COCCN1Cc2cc(C(=O)OC)c3c(c2C1=O)c1cc(OC)ccc1n3C(=O)c1ccccc1,nt,nt,i,nt,i,74,34,58,i,i
O=C(NCCN1CCOCC1)c1ccc(/C=C2\Sc3ccccc3N(Cc3ccccc3F)C2=O)cc1,i,i,i,i,i,69.1,33.7,49.8,13.0,i
COc1cc2ccccc2cc1C(=O)N1CC(C)OC(C)C1 (stereo not drawn),nt,nt,i,nt,i,i,nt,nt,nt,nt
O=C(COc1ccccc1)Nc1cccc(-c2nc3cc4ccccc4cc3[nH]2)c1,i,i,i,i,i,69,38,59,i,i
Cc1cc([N+](=O)[O-])ccc1NC(=O)c1cccc(NC(=O)C(C)C)c1,i,i,i,i,i,i,nt,nt,nt,nt
COc1ccccc1N(C)S(=O)(=O)c1ccc(C(=O)Nc2cc(OC)c(OC)c(OC)c2)cc1,nt,nt,i,nt,i,57,23,i,i,i
